Assay results published in publication PMC6440450 (International Journal of Nanomedicine, 2019).
Like-named read-outs stand apart in the source and are kept apart here.

What was measured:
[1] = phosphate buffer, 37°C, after 24 hours; cited from earlier work
[2] = system: human erythroleukemia cell line (HEL); test: In vitro cell proliferation; type: cell-based; details: 72 hours exposure
Summary of the method: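 HEL cells were seeded at 5×10^3/well and treated 24 h later for 72 h. Doses were 12.5–2,500 nM for the lipid prodrug (free or nanocapsule-loaded) and 5–1,000 nM for the parent nucleoside; blank nanocapsules were excipient-matched. Pellets were frozen at −80°C for ≥48 h, then read by CyQuant. Medium-only wells defined 100% viability. Three independent experiments in quadruplicate; Mann–Whitney test.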

[3] = decitabine solution, human plasma, same conditions, after 6 hours; cited from earlier work
[4] = cited from earlier work
HEL cells = test: Cell-cycle analysis; type: cell-based, human; details: 72 hours, decitabine solution 1,000 nM
Summary of the method: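 HEL cells (RPMI 1640, 10% FBS, 1% antibiotics, 37°C, 5% CO2) were seeded at 5×10^4/well. After 24 h, they were treated with the test compound solution (1,000 nM), prodrug-loaded lipid nanocapsules (2,500 nM), excipient-matched blank nanocapsules or medium for 72 h. Cells were ethanol-fixed (70%, cold) and stained 15 min in the dark with 40 µg/mL propidium iodide plus 100 µg/mL RNase A. Phases were fitted by the Dean Jett Fox model. n=3 plates in triplicate; Mann–Whitney versus medium.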

## Nc1ncn([C@H]2C[C@H](O)[C@@H](CO)O2)c(=O)n1 [Decitabine]
[1]
  Initial concentration recovered: < 50%
[2]
  Concentration above which cell viability decreased: above 50 nM
[3]
  Initial concentration recovered: < 40%
[4]
  Half-life in plasma: 15 to 25 min
HEL cells
  Cells arrested in G2/M: 17.2%
